Molecules are shown by their SMILES. Among all 2,500 compounds or so, about 1,200 (48%) were called active. The set was probably picked from earlier hits. The list shows a part of the results. Unmarked numbers belong to inactive results.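 Rule for the calls: active = mean activation above the low control average plus 3 SD, as set in the primary screen (cut at about 12% in these data); inactive = the rest.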

The target of the experiment is Troponin I, cardiac muscle (Homo sapiens) + Troponin T, cardiac muscle (Homo sapiens) + Troponin C, slow skeletal and cardiac muscles (Homo sapiens) (UniProt P19429+P45379+P63316). The experiment can be described thus: calcium sensitizers of cardiac thin filaments – biochemical, IANBD-TnC fluorescence, triplicate, confirmation (AID 504383).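 Note: 0% = DMSO at 0.472 mM calcium and 100% = DMSO at 2.9 mM calcium.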 As to conditions: IANBD-labeled cardiac RTF, Ca2+ sensitivity fluorescence; at 7.2 µM; stronger effect = higher value; scaled from EC20 to saturating calcium; tested at EC20 calcium, 0.472 mM. Put shortly: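 Test system: labelled regulated thin filament protein complex. Dosing: single nominal compound dose of 7.2 µM. Benchmarks: EC20 and EC100 calcium wells. Read-out basis: fluorescence gain scaled between EC20 and EC100 calcium controls. Probe or stimulus: submaximal calcium at 0.472 mM (EC20). Technique: fluorescence. Times: 15 min compound exposure, 25 °C.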
In the case of `Nc1nc(SCc2cccc(Br)c2)n[nH]1`, the activation is 9.18%.
The result for `COC(=O)CCCCCN1C(=O)/C(=C\c2ccncc2)SC1=S` reads 4.31%.
With `C/C(=N/Nc1ccnc2cc(Cl)ccc12)c1ccc(N)cc1`, the activation was 18.9% (active).
For `Cc1ccc(S(=O)(=O)NC(C)(C)CN2CCC(Cc3ccccc3)CC2)cc1`, the activation was 21.5% (active).
The result for `CCCN1C(=O)S/C(=C\c2ccc(N3CCOCC3)o2)C1=O` reads 1.26%; that for `CN(CC(=O)NCc1ccc(Cl)cc1)S(=O)(=O)c1cccc2cccnc12`, 12.1% (active); that for `O=C(CN1CCc2ccccc2C1)Nc1cc(S(=O)(=O)N2CCOCC2)ccc1N1CCOCC1`, 8.9%.
Then `Cc1cc(C(=O)O)ccc1-c1ccc(/C=C2\SC(=O)N(CC(=O)Nc3ccc4c(c3)OCO4)C2=O)o1`, with 11.4%; and `Cc1ccc2c(C(=O)CN3CCC(C(N)=O)CC3)c(C)[nH]c2c1`, with 16.3% (active); and `CCOC(=O)c1sc(N)c(C#N)c1COC(=O)CNC(=O)c1ccccc1`, with 8.8%.
As to `COCCn1c(=O)c2ccccc2c2ccccc2c1=O`, the activation is 89% (active).
Then `c1ccc2c(c1)CCCN2Cc1nnnn1CC1CCCO1` (stereo not drawn), with 7.11%; and `CCn1cc(C(=O)NCCC(=O)NCCO)c(=O)c2cc3c(cc21)OCO3`, with 57.2% (active).
The result for `CCN1CCN(Cc2c(O)ccc3c2O/C(=C\c2ccccc2)C3=O)CC1` reads 17.9% (active).
`Cn1cccc1/C=C1\SC(=S)N(NC(=O)c2ccccc2)C1=O`: the activation is 54.2% (active).
Then `CC(C)C(=O)COc1c2occc2cc2ccc(=O)oc12`, with 1.65%; and `O=C(NC1CCCCC1)c1cccc2c1C(=O)c1ccc(N3CCC(Cc4ccccc4)CC3)cc1S2(=O)=O`, with 5.3%.
Then `O=C(N/N=C/c1c(O)ccc2ccccc12)c1cccc(C(F)(F)F)c1`, with 164% (active); and `OCCN=C1CCCc2c1[nH]c1ccc(Cl)cc21`, with 10.9%; and `O=C(Nc1ccc(Br)cc1)C(c1ccccc1)c1ccccc1`, with 3.94%.
For `O=C(NCCCN1CCCC1=O)c1cccc(S(=O)(=O)Nc2ccc(Br)cc2)c1`, the activation is 10%.
On to `O=C(NCc1cccc(C(F)(F)F)c1)c1cccc2c1C(=O)c1ccc(N3CCC(Cc4ccccc4)CC3)cc1S2(=O)=O`, for which the activation is 8.69%.
As for `COc1ccc2cc(C(=O)N/N=C/c3sc4ccccc4c3O)ccc2c1`, the activation is 277% (active).
Then `COc1ccc(N=Cc2sc(O)c3ccccc23)cc1`, with 152% (active); and `Cc1ccc2c(c1)CCCN2CC(=O)N(C)c1c(N)n(Cc2ccccc2)c(=O)[nH]c1=O`, with 1.27%.
Turning to `Cc1ccc(CC2C(=O)N(c3ccc(C)cc3)C(=O)C2C)cc1` (stereo not drawn), the activation is 7.76%.
Then `COc1ccc(N2CCN(c3ccc([N+](=O)[O-])cc3Cl)CC2)cc1`, with 41.8% (active).
The result for `O=C1c2ccccc2-c2onc3ccc(Oc4ccccc4)c1c23` reads 7.69%; that for `O=C(Nc1nc2c(s1)CN(Cc1ccccc1)CC2)c1cccc(S(=O)(=O)N2CCc3ccccc32)c1`, 5.41%.
Then `COc1cc(/C=N/NC(=O)c2cc(-c3ccccc3Cl)nc3ccccc23)cc(OC)c1O`, with 15.8% (active); and `O=C(Cc1ccc(NC(=O)C2CCCN(C(=O)C3CCCCC3)C2)cc1)Nc1cccc(C(=O)N2CCCC2)c1` (stereo not drawn), with 13.2% (active); and `CCN1/C(=C/c2ccc3cc(C)ccc3[n+]2CC)Sc2ccc3sccc3c21`, with 11.7% (active).
In the case of `CCOC(=O)c1c(-c2ccccc2Cl)csc1NC(=O)c1cc(S(=O)(=O)N2CCOCC2)ccc1C`, the activation was 12.7% (active).
For the molecule `COc1cccc(CNC(=O)C2CCCN(c3nc4ccccc4o3)C2)c1` (stereo not drawn), the activation was 1.39%.
Then `Cc1ccc(C(=O)/C=C/c2cn(CC(O)CN3CCOCC3)c3ccccc23)cc1` (stereo not drawn), with -2.05%; and `Cc1ccc(S(=O)(=O)N2CCN(c3ncccn3)CC2)cc1C`, with 4.74%.
Regarding `COCC(=O)NC1CCN(S(=O)(=O)c2cccc(C(C)=O)c2)CC1`, the activation is 14.3% (active).
Regarding `COc1ccc(N2CCN(S(=O)(=O)Cc3ccccc3)CC2)cc1`, the activation was 10.5%.
The result for `COc1cccc(C(=O)Nc2cc(C(=O)NCc3ccc(C)cc3)ccc2N2CCC3(CC2)CC(c2cccc(Br)c2)=NO3)c1` reads 5.62%; that for `CCN(CC)c1ccc(/C=N/OCC(=O)Nc2cccc(C)c2)cc1`, 19.6% (active); that for `CC(C)c1nnc(N2C(=O)C(O)=C(C(=O)c3cccs3)C2c2ccccc2)s1` (stereo not drawn), 7.93%.
Then `O=S(=O)(Nc1nc2ccccc2nc1NCCO)c1cccc(Cl)c1`, with 233% (active).
As for `O=[N+]([O-])c1ccc(N/N=C/c2ccc(OCc3cccc4ccccc34)cc2)nc1`, the activation was 8.03%.
`CCN(CC)c1ccc2c(c1)OC(N)=C(C#N)C2c1cccnc1` (stereo not drawn): the activation was 15.4% (active).
Then `N#Cc1cccc(NC(=O)CSc2ccc3c4c(cccc24)C(=O)c2ccccc2-3)c1`, with 15.7% (active); and `Cc1ccc(C(C)NC(=O)c2cccs2)cc1C` (stereo not drawn), with 480% (active); and `COc1ccc2nc(C)c3cc(C)oc3c2c1`, with 71.2% (active).
In the case of `Cc1ccc(SCC(=O)c2sc(-c3ccccc3)nc2C)cc1`, the activation was 35.4% (active).
Then `Cc1ccc(O)c(C(=O)c2cc(C#N)c(=O)n(-c3nccs3)c2)c1`, with 8.02%.
Regarding `COc1ccc(/C=C2\Oc3cc(OC(=O)N4CCOCC4)ccc3C2=O)c(OC)c1`, the activation is 19.2% (active).
As to `CCc1ccc(-n2c(O)c(C=NCCN(CC)CC)c(=O)[nH]c2=O)cc1`, the activation is 20.8% (active).
The result for `CC1=C(C)CC(C(=O)NNC(=O)c2cccc(Cl)c2)C(C(=O)O)C1` (stereo not drawn) reads 10.7%; that for `Cc1ccc(C(=O)N(C)CC(=O)Nc2cccc(F)c2)cc1S(=O)(=O)N1CCCCC1`, 6.56%.
`CCCCOc1ccc(C2OC34CCCCC3C(C#N)(C#N)C2(C#N)C(=N)O4)cc1` (stereo not drawn): the activation is 6.95%.
`O=c1[nH]c(-[n+]2ccccc2)c(/C=N/NC([S-])=Nc2ccccc2)s1`: the activation was 8.23%.
Regarding `Nc1cccc2c1C(=O)N(c1ccccc1)C2=O`, the activation is 7.13%.
The result for `CCOC(=O)c1c(C)[nH]c(C2=NNC(=NC(C)COC)SC2)c1C` (stereo not drawn) reads 81% (active).
The result for `Fc1ccc(OCc2nnc(SCCN3CCOCC3)o2)cc1` reads 4.25%.

The record behind these values is PubChem BioAssay AID504383 (The Scripps Research Institute Molecular Screening Center, 2011).
